In ChEMBL document CHEMBL2057092, “The SAR analysis of TRPV1 agonists with the α-methylated B-region” (Bioorg Med Chem Lett, 2012):

What was measured:
[1] = target: T1, Transient receptor potential cation channel subfamily V member 1 (Rattus norvegicus, UniProt O35433); assay: Displacement of [3H]RTX from rat TRPV1 expressed in CHO cells; format: cell-based
[2] = target: T1, Transient receptor potential cation channel subfamily V member 1; assay: Agonist activity at rat TRPV1 expressed in CHO cells assessed as calcium uptake; format: functional, cell-based
Procedure, shortened: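 Functional agonism was read as 45Ca2+ uptake in CHO cells heterologously expressing rat TRPV1.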

[3] = target: Transient receptor potential cation channel subfamily V member 1 (Rattus norvegicus) (UniProt O35433); assay: Antagonist activity at rat TRPV1 expressed in CHO cells assessed as inhibition of calcium uptake at 30 uM; format: functional, cell-based
Transient receptor potential cation channel subfamily V member 1 (Rattus norvegicus), sequence (O35433 whole entry): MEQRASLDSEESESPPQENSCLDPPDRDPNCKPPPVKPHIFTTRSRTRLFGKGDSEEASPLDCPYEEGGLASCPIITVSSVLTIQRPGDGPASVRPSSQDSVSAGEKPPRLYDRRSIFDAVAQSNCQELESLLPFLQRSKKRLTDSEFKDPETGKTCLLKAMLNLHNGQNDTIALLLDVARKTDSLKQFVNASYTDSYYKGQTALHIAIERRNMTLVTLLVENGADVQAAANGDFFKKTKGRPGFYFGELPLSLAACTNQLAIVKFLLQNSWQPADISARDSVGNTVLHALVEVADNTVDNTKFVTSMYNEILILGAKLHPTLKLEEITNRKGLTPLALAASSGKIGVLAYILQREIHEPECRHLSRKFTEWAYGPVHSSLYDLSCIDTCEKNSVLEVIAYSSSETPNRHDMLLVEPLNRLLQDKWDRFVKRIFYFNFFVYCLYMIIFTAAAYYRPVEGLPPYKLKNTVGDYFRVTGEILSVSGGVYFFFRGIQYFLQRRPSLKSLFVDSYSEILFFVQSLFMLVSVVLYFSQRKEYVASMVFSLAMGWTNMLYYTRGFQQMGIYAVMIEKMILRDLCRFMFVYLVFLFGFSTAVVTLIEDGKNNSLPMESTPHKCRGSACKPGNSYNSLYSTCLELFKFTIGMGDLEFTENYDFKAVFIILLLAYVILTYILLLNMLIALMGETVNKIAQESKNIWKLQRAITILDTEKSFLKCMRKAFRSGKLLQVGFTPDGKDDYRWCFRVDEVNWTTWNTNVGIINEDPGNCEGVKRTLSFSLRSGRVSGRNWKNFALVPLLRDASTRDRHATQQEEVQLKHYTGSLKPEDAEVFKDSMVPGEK

[4] = target: Transient receptor potential cation channel subfamily V member 1 (Rattus norvegicus) (UniProt O35433); assay: Agonist activity at rat TRPV1 expressed in CHO cells assessed as calcium uptake at 300 nM relative to capsaicin; format: functional, cell-based

T1 sequence (O35433 whole entry): as above

Compound | Ki [1] | EC50 [2] | inhibition [3] | Activity [4]
CCCCCCCC/C=C\CCCCCCCC(=O)NCc1ccc(O)c(OC)c1 [OLVANIL] | 142 nM | 202 nM |  | 
CCCCCCCCNC(=O)Cc1ccc(O)c(OC)c1 | 848 nM | 77 nM |  | 
CC(C)(C)c1ccc(CNC(=O)Cc2ccc(O)c(Cl)c2)cc1 | 132 nM | 206 nM |  | 
CCCCCCCCCC(=O)NCc1ccc(O)c(OC)c1 | 864 nM | 83 nM |  | 
CCCCCCCCCNC(=O)Cc1ccc(O)c(OC)c1 | 240 nM | 61 nM |  | 
CCCCCCCC/C=C/CCCCCCCC(=O)NC(C)c1ccc(O)c(OC)c1 (stereo unspecified) | 226 nM | 678 nM |  | 
COc1cc(C(C)C(=O)NCc2ccc(C(C)(C)C)cc2)ccc1O (stereo unspecified) | 308 nM | 24 nM | 15% | 
CC(C(=O)NCc1ccc(C(C)(C)C)cc1)c1ccc(OCCN)c(Cl)c1 (stereo unspecified) | 380 nM |  | 38% | 75%
CC(C)(C)c1ccc(CNC(=O)Cc2ccc(OCCN)c(Cl)c2)cc1 | 2470 nM |  | 56% | 36%
CCCCCCCCCNC(=O)C(C)c1ccc(O)c(OC)c1 (stereo unspecified) | 159 nM | 26.3 nM |  | 
COc1cc(C(C)C(=O)NCCCc2ccc(C)c(C)c2)ccc1OCCN (stereo unspecified) | 518 nM | 404 nM |  | 
CC(C)(C)c1ccc(CNC(=O)Cc2ccc(O)c(F)c2)cc1 | 808 nM | 911 nM | 30% | 
CC(C(=O)NCc1ccc(C(C)(C)C)cc1)c1ccc(O)c(Cl)c1 (stereo unspecified) | 33.1 nM |  | 9% | 77%
CC(C(=O)NCc1ccc(C(C)(C)C)cc1)c1ccc(O)c(F)c1 (stereo unspecified) | 178 nM | 221 nM | 20% | 
COc1cc(C(C)NC(=S)NCc2ccc(C(C)(C)C)cc2)ccc1OCCN (stereo unspecified) | 1430 nM | 5800 nM |  | 
CC(C(=O)NCc1ccc(C(C)(C)C)cc1)c1ccc(OCCN)c(F)c1 (stereo unspecified) | 2160 nM |  |  | 91%
CCCCCCCCC(=O)NC(C)c1ccc(O)c(OC)c1 (stereo unspecified) | 4280 nM | 1580 nM | 44% | 72%
COc1cc(CC(=O)NCCCc2ccc(C)c(C)c2)ccc1O | 354 nM | 41 nM |  | 
COc1cc(C/N=C(\S)NCc2ccc(C(C)(C)C)cc2)ccc1OCCN | 84 nM | 132 nM |  | 
CCCCCCCCCC(=O)NC(C)c1ccc(O)c(OC)c1 (stereo unspecified) | 3300 nM | 1250 nM | 28% | 
COc1cc(CC(=O)NCc2ccc(C(C)(C)C)cc2)ccc1OCCN | 1230 nM | 358 nM | 12% | 
CCCCCCCCNC(=O)C(C)c1ccc(O)c(OC)c1 (stereo unspecified) | 744 nM | 130 nM |  | 
COc1cc(C(C)C(=O)NCCCc2ccc(C)c(C)c2)ccc1O (stereo unspecified) | 177 nM | 21.3 nM |  | 
CC(C)(C)c1ccc(CNC(=O)Cc2ccc(OCCN)c(F)c2)cc1 | 10100 nM |  | 18% | 63%
COc1cc(C(C)C(=O)NCc2ccc(C(C)(C)C)cc2)ccc1OCCN (stereo unspecified) | 504 nM | 238 nM | 16% | 
COc1cc(CC(=O)NCCCc2ccc(C)c(C)c2)ccc1OCCN [DAVASAICIN] | 930 nM | 589 nM |  | 
COc1cc(CNC(=S)NCc2ccc(C(C)(C)C)cc2)ccc1O |  | 2.6 nM |  | 
CCCCCCCCC(=O)NCc1ccc(O)c(OC)c1 [NONIVAMIDE] | 1220 nM | 223 nM |  | 
COc1cc(C(C)NC(=S)NCc2ccc(C(C)(C)C)cc2)ccc1O (stereo unspecified) | 194 nM | 380 nM | 35% | 70%
